Assay outcomes deposited in PubChem by Broad Institute.
Sampled rows, rich in hits. Any-hit rate of the full collection: about 3.3%.
FGF22 binding: shifts melting point of recombinant human FGF22. 340,000 tested, 1.5% active. activity (Tm shift, normalised), % at 9.99 µM. recombinant FGF22 thermal shift, SYPRO orange fluorescence; percent of sucrose octasulfate shift, DMSO zero. Q9HCT0;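 active = mean Tm shift, scaled 0 neutral to 100 positive control, at about 1.3% or above, every replicate too, limit read from the data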
C2C12 statin: suppressors of simvastatin-induced myotoxicity in C2C12 myotubes; ATP luminescence, 48 h; scaled: DMSO 0, geranylgeraniol control 100; 330,000 tested, 0.78% active; rescue of ATP level, % at 7.49 µM; AID 602340;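 active = mean ATP rescue above about 67%, or every replicate alone reaching that limit, limit read from the data, passing the limit was not always enough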;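 also: myotubes were challenged with 10 µM simvastatin during compound exposure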
PglD inh: inhibitors of Campylobacter jejuni PglD acetyltransferase. purified PglD enzyme, DTNB colorimetric CoA detection. inhibition, % at 12.5 µM. 360,000 tested, 0.098% active; in the data active = inhibition above about 16%, passing the limit was not always enough
Xi reactivation: X-chromosome reactivation activator; XiGFP mouse fibroblasts, % GFP-positive cells imaging, 3 d; cells co-treated with 5-aza-dC sensitizer; scaled so ellipticine positive control = 100%; activation, % at 7.58 µM; 360,000 tested, 0.055% active; AID 743238;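 active = mean normalized replicate activation at least 10% and every replicate at or above 10%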;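 also: 0% = median of on-plate neutral control wells and 100% = ellipticine 6 µM median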
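Material: SV40-immortalized XiGFP fibroblast cells, line 68-5-11 | Buffer or medium: DMEM containing 5-aza-dC | Dosing: One concentration, pinned | Times: 3 d treatment, 15 min room-temperature fixation | Controls: Ellipticine 6 µM positive control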
E-selectin induc: E-selectin induction on HUVECs; activation, % at 7.58 µM; P16581; HUVEC E-selectin immunofluorescence imaging; normalized: neutral wells 0, TNF-alpha wells 100; 260,000 tested, 0.37% active;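 active = mean E-selectin-positive cell signal at least 10% of the positive control, reached in at least 60% of replicates, without over 20% cell loss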
Target sequence (P16581 whole entry, looked up): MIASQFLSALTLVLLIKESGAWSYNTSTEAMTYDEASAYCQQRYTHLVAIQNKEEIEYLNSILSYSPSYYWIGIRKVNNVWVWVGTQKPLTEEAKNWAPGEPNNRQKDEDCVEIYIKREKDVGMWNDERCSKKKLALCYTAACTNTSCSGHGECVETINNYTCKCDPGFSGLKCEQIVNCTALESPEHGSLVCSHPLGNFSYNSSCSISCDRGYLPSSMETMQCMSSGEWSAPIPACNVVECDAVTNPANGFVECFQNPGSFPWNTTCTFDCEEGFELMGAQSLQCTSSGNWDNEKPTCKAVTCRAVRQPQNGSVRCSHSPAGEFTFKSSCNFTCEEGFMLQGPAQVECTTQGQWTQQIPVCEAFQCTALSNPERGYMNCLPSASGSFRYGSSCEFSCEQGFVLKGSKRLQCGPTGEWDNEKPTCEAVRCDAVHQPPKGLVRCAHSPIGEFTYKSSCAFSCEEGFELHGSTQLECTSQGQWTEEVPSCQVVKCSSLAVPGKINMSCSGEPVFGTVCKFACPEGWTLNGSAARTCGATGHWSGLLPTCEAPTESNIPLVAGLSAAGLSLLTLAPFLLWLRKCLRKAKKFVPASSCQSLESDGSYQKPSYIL
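assay system = HUVEC, human umbilical vein endothelial cells | input = 3,000 HUVEC seeded per well | medium = EGM-2 growth medium on 0.1% gelatin-coated wells | dosing = one compound dose added by pin transfer | signal = immunofluorescence imaging | read-out basis = % PE-positive cells | control set = TNF-alpha, DMSO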
DENV2 CPE rescue: protects cells from dengue virus 2 cytopathic effect; DENV2-infected cells, cytopathic effect rescue, plate reader; CPE inhibition, % at 9.99 µM; 350,000 tested, 1.7% active; AID 651640; in the data active = CPE inhibition above about 20%, passing the limit was not always enough; tested in BHK-21 cells;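 also: 0% = median of neutral control wells and 100% = median of positive control wells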
* marks the source's active call; other numbers are inactive results; ? = inconclusive; . = no result shown.

SMILES	FGF22 binding	C2C12 statin	PglD inh	Xi reactivation	E-selectin induc	DENV2 CPE rescue
C[C@@H]1CN([C@@H](C)CO)C(=O)c2cc(NC(=O)C3CC3)ccc2O[C@H]1CN(C)Cc1ccccc1	0	-31	4	0	0	1
COc1ccc(NC(=O)NC2CCCCCCC2)c(OC)c1	.	5	-3	.	.	.
COCC(=O)N1CCCCN2[C@H](CO)[C@H](c3ccc(C#Cc4ccc(OC)cc4)cc3)[C@@H]2C1	1	.	11	0	1	39*
C[C@@H]1CN([C@@H](C)CO)C(=O)Cc2cc(NC(=O)C3CCCCC3)ccc2O[C@H]1CN(C)Cc1ccc(-c2ccccc2)cc1	0	137*	-2	0	-3	-18
COc1ccc(S(=O)(=O)Nc2ccc3c(c2)C(=O)N([C@@H](C)CO)C[C@@H](C)[C@@H](CN(C)C(=O)Nc2cccc4ccccc24)O3)cc1	0	35	-5	0	53*	-2
CCc1n[nH]c(=S)n1N=C1CCC(C)CC1 (stereo not given)	43*	.	10	0	0	0
Cc1ccc(S(=O)(=O)N(C)C[C@@H]2OCCCC[C@@H](C)Oc3ccc(NC(=O)Nc4ccc5c(c4)OCO5)cc3C(=O)N([C@H](C)CO)C[C@H]2C)cc1	0	.	-6	0	.	6
C[C@H]1CCCCO[C@H](CN(C)Cc2ccc(Cl)c(Cl)c2)[C@@H](C)CN([C@@H](C)CO)C(=O)c2cc(NS(=O)(=O)c3ccc(F)cc3)ccc2O1	0	.	.	0	0	22*
CCCCN(Cc1cc2cc(OC)ccc2[nH]c1=O)C(=O)COc1ccccc1	.	-8	-3	.	.	.
COc1ccc(NC(=O)Nc2ccc3c(c2)C(=O)N([C@@H](C)CO)C[C@H](C)[C@@H](CN(C)S(=O)(=O)c2ccc(OC)cc2)O3)cc1	0	-11	-3	?	0	-2
COc1ccc(CN(C)C[C@@H]2Oc3c(NC(=O)c4cc(C)nn4C)cccc3C(=O)N([C@H](C)CO)C[C@@H]2C)cc1	0	.	.	0	0	-8
CCCn1c(=N)n(CC(O)COc2ccc(C)cc2)c2ccccc21 (stereo not given)	0	-19	.	0	.	41*
CC(C)Cc1c(O)nc(SCCN2CCOCC2)[nH]c1=O	.	.	1	.	.	.
Cc1cccc(-c2ccc([C@H]3[C@H]4CN(C(=O)c5ccncc5)CCCCN4[C@H]3CO)cc2)c1	0	5	0	0	0	22*
C[C@@H](NC(=O)C[C@H]1CC[C@@H]2[C@H](COC[C@H](O)CN2C(=O)Nc2ccccc2)O1)c1ccccc1	0	3	2	0	0	21*
CS(=O)(=O)Nc1nnc(SCC(=O)Nc2cccc([N+](=O)[O-])c2)s1	43*	.	.	0	.	6
CN(C)C(CNC(=O)c1c(F)cccc1Cl)c1ccco1 (stereo not given)	42	-7	2	.	.	21*
CO[C@@H]1CN(C)C(=O)c2cc(NS(=O)(=O)c3cccc(F)c3)ccc2OC[C@@H](C)N(Cc2cc(F)ccc2F)C[C@H]1C	0	54	3	1	0	-6
O=S(=O)(NCc1ccccn1)c1cc(C(F)(F)F)ccc1Cl	43*	1	-2	0	.	-6
Cc1ccc2c(c1)nc(-n1nc(C)cc1C)c1nnnn12	43*	-2	0	0	0	.
CN(C)C(=O)C[C@@H]1C[C@@H]2c3cc(NS(C)(=O)=O)ccc3O[C@@H]2[C@H](CO)O1	0	12	4	0	1	17
Cc1cc(C(=O)CCl)c(C)n1Cc1ccco1	43*	.	.	0	-1	1
CC(=O)Nc1cccc(OCCCNC(=O)c2ccc(F)cc2)c1	0	8	7	0	0	9
